Compound activity (PubChem BioAssay)
miR122 inh = miR-122 inhibition in Huh7 cells | AID 602342 | Huh7 miR-122 Renilla luciferase sensor, 48 h; neutral wells = 0, positive control = 100 | activation (reporter increase), % at 12.5 µM | 340,000 compounds, 0.3% hits;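 active = mean replicate activation score at least 90 and every replicate individually at or above 90; inconclusive = only one of the two criteria met; inactive = neither criterion met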;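 note: higher luciferase means less miR-122 activity so hits act as miR-122 inhibitors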
dFosB act-1 = activators of mouse delta FosB homodimer. P13346. purified delta FosB, TAMRA-CDK5 oligo fluorescence polarization; percent of positive-control signal above neutral wells. activation, % at 25 µM. 340,000 compounds, 0.99% hits. AID 493131;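 active = mean activation above about 17%, with every replicate also reaching it, limit read from the data, passing the limit was not always enough; inconclusive = only one of the two conditions met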
Target sequence (P13346 whole entry, looked up): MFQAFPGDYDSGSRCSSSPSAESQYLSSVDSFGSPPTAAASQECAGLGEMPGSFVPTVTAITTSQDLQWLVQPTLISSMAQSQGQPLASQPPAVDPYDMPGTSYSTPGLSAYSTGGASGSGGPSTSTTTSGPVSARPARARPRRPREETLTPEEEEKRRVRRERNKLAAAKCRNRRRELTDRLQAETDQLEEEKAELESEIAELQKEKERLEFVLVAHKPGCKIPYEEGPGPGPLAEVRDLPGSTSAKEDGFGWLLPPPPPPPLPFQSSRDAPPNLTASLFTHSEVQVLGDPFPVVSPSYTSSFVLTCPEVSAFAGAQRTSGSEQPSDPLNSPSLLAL
Cneo AK release = causes C. neoformans cell lysis; adenylate kinase release luminescence, 4 h; normalised: neutral wells 0, clomiphene wells 100; lysis activity, % at 15 µM; 360,000 compounds, 0.2% hits; AID 651654;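 active = mean lysis activity across replicates of at least 80%, whatever share of replicates individually reach that level; inactive = mean lysis activity below 80%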
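Test system: log-phase Cryptococcus neoformans yeast cells. Input: 5 × 10^6 yeast cells/mL. Medium: fresh YPD growth medium. Doses: single dose. Incubation: static 4 h at 37 °C with compound, 1 h detection. Measured by: luminescent adenylate kinase detection reagent. Read-out: signal increase indicating cell lysis. Benchmarks: Clomiphene.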
Rtt109 HAT inh = C. albicans Rtt109 histone acetyltransferase inhibition; purified Rtt109/Vps75, ThioGlo CoA-SH fluorescence, 4 h; inhibition, % at 34.9 µM; 330,000 compounds, 0.16% hits;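 active = inhibition of at least 50% in every replicate; inconclusive = best replicate reaches 50% inhibition but some replicates fall short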
Target sequence (Q5AAJ8 whole entry, looked up): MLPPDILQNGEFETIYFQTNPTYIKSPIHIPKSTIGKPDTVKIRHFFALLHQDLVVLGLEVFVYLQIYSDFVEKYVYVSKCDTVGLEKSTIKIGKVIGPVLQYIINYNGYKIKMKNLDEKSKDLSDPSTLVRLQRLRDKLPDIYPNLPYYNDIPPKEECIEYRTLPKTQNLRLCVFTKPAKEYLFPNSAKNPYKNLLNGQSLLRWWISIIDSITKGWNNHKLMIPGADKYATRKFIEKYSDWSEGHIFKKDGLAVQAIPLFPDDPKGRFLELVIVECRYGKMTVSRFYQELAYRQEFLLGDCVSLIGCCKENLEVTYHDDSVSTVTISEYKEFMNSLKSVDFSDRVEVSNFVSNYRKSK
Env fusion inh = inhibitors of HIV Env-mediated cell fusion | inhibition, % at 12.3 µM | 360,000 compounds, 1.1% hits | HeLa-JRFL Env/CEM21 cell fusion, luciferase | AID 651610;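 active = mean replicate inhibition score of at least 50 and every replicate individually at or above 50; inconclusive = only one of the two criteria met; inactive = mean below 50 and not all replicates reaching 50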
INS-1E GSIS act = GLuc luminescence reporter in INS-1E cells, primary screen for activators of glucose-dependent secretion of insulin; activation, % at 16.6 µM; INS-1E GLuc reporter insulin secretion, 2-3 h; 370,000 compounds, 0.61% hits;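 active = lowest replicate activation of at least 40%, so every replicate reaches that level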
dFosB act-2 = enhances mouse delta FosB homodimer binding to DNA | shares compounds with dFosB act-1 | purified delta FosB, TAMRA-CDK5 oligo fluorescence polarization; normalised: neutral wells 0, positive control 100 | activation, % at 24.9 µM | 2,400 tested, under 10 active;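 active = highest replicate activation at or above 34% and every replicate reaching that threshold; inconclusive = meets only one of the two criteria; inactive = meets neither criterion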;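 note: higher polarization means more probe DNA bound by delta FosB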
Large screens that a line does not name were inactive (follow-up assays come after a bar, where shown). Hits are enriched below; roughly 2.4% of the tested compounds scored in any of these assays.

O=C(COC(=O)c1cc(=O)[nH]c2ccccc12)Nc1nc(-c2ccc(F)cc2)cs1	dFosB act-1 41.4 | dFosB act-2 inactive
C=CCn1c(Br)nc2c1c(=O)[nH]c(=O)n2C	none
CCc1nnc(NC(=O)c2ccc(-c3cccc(C(F)(F)F)c3)o2)s1	dFosB act-1 19 (no result: INS-1E GSIS act) | dFosB act-2 inactive
Cc1csc2ncnc(NNC(=O)c3ccc(Cl)cc3)c12	dFosB act-1 28.1, Env fusion inh 65.7 (no result: miR122 inh, Cneo AK release, INS-1E GSIS act) | dFosB act-2 inactive
CN(C)C(=S)NC(=O)C12CC3CC(C)(CC(C)(C3)C1)C2	none (no result: miR122 inh, Cneo AK release)
CCOC(=O)c1[nH]c2c(c1C)C(=O)CC(c1ccc(F)cc1)C2 (configuration not stated)	dFosB act-1 20.8 | dFosB act-2 inactive
CN1C[C@@H]2[C@@H]3C(=O)N(Cc4ccccc4)C(=O)[C@@H]3[C@](Cc3ccccc3)(C1=O)N2C(=O)c1ccc(C(F)(F)F)cc1	none
O=C(C[C@@H]1CC[C@H](NC(=O)Nc2ccccc2F)[C@@H](CO)O1)NCc1ccc(-c2ccccc2)cc1	none (no result: miR122 inh, dFosB act-1, Cneo AK release, Rtt109 HAT inh, Env fusion inh)
CCOc1ccc(-n2cc(C(=O)Nc3cccc(Cl)c3)c3cc(OC)c(OC)cc3c2=O)cc1	dFosB act-1 29 | dFosB act-2 inactive
CCc1ccc(NC(=O)CSC2=C(C#N)C(c3ccc4c(c3)OCO4)CC(=O)N2)cc1 (configuration not stated)	none (no result: Env fusion inh, INS-1E GSIS act)
COc1cccc(S(=O)(=O)N(C)C[C@H]2Oc3ncc(-c4cccc(C(=O)N(C)C)c4)cc3C(=O)N([C@H](C)CO)C[C@@H]2C)c1	none (no result: dFosB act-1, Rtt109 HAT inh)
COc1cccc(CNC(=O)C[C@@H]2CC[C@@H](NC(C)=O)[C@@H](CO)O2)c1	none (no result: dFosB act-1, Rtt109 HAT inh)
COc1ccc(N2CC(NS(=O)(=O)c3cccs3)CC2=O)cc1 (configuration not stated)	none (no result: Cneo AK release)
COC(=O)CNc1nc(Cl)nc(Nc2ccc(Cl)cc2)n1	dFosB act-1 48 | dFosB act-2 inactive
CNC[C@@H]1Oc2ccc(NC(=O)Nc3ccccc3)cc2CC(=O)N([C@H](C)CO)C[C@H]1C	none (no result: dFosB act-1, Rtt109 HAT inh, Env fusion inh)
CCCCNS(=O)(=O)c1ccc(NC(=O)C2c3ccccc3Oc3ccccc32)cc1	dFosB act-1 44 | dFosB act-2 inactive
COc1ccc2cc3cc(C(=O)NCc4ccc5c(c4)OCO5)oc3nc2c1	dFosB act-1 17 (no result: INS-1E GSIS act) | dFosB act-2 inactive
OC(c1ccc(OCc2ccccc2)cc1)c1nnc(-c2ccccc2)o1 (configuration not stated)	none (no result: Env fusion inh, INS-1E GSIS act)
COc1ccc(NC(=O)c2cc3n(n2)C(C(F)(F)F)CC(c2ccc4c(c2)OCO4)N3)cc1OC (configuration not stated)	none (no result: Env fusion inh, INS-1E GSIS act)
C[C@H]1CN([C@@H](C)CO)C(=O)c2cc(-c3ccc(C#N)cc3)cnc2O[C@H]1CN(C)C(=O)Nc1ccc(F)cc1	none (no result: dFosB act-1, Rtt109 HAT inh)
CN(C)CCSc1nc(N)c2c3c(sc2n1)CN(C)CC3	dFosB act-1 25 (no result: Env fusion inh, INS-1E GSIS act) | dFosB act-2 inactive
C[C@H](CO)N1C[C@H](C)[C@@H](CN(C)Cc2ccc3c(c2)OCO3)OCc2cn(nn2)CCCC1=O	none (no result: dFosB act-1, Rtt109 HAT inh)
O=C(C1CC1)N1C[C@@H]2[C@H](c3ccccc31)[C@H](CO)N2C(=O)c1cccc(F)c1	none (no result: dFosB act-1, Rtt109 HAT inh, Env fusion inh)
OCCCn1c(C2CCCN2c2nc(-c3ccc(F)cc3)cs2)nc2cc(C(F)(F)F)ccc21 (configuration not stated)	none
CNC[C@H]1Oc2cc(C#Cc3ccccn3)ccc2S(=O)(=O)N([C@@H](C)CO)C[C@@H]1C	none (no result: dFosB act-1, Rtt109 HAT inh)
Cc1cccc(C)c1NC(=O)CCCn1nc(C)c2c(C)n(-c3ccccc3)nc2c1=O	dFosB act-1 19 | dFosB act-2 inactive
CCOC(=O)c1ccc(S(=O)(=O)NNC(=O)COc2ccc(C)cc2)cc1	dFosB act-1 60.6 (no result: miR122 inh, Cneo AK release, INS-1E GSIS act) | dFosB act-2 inactive
CC(=O)Nc1ccc(N/C=C(\C#N)S(=O)(=O)c2ccc(Cl)cc2)cc1	none (no result: miR122 inh)
Cc1ccc(S(=O)(=O)N2CC[C@H]3[C@H](CO)Nc4ccc(C#Cc5ccc(F)cc5)cc4[C@H]32)cc1	none (no result: dFosB act-1, Rtt109 HAT inh, Env fusion inh)
CCOc1ccccc1CNC(=O)Cn1nc(C)c2c(C)n(-c3ccc(C)cc3)nc2c1=O	dFosB act-1 53 (no result: Env fusion inh, INS-1E GSIS act) | dFosB act-2 inactive
CC(=O)N1[C@@H]2CN(CC3CC3)C[C@H]1C2c1ccc(Br)cc1 (some centres not stated)	none (no result: miR122 inh, dFosB act-1, Cneo AK release, Rtt109 HAT inh, Env fusion inh)
Cc1cccc(NC(=O)c2cc(-c3cc(C)c(C)cc3O)n[nH]2)c1	none
CC(C)NC(=O)N(C)C[C@H]1Oc2c(NS(=O)(=O)c3cccs3)cccc2C(=O)N([C@@H](C)CO)C[C@H]1C	none (no result: dFosB act-1, Cneo AK release, Rtt109 HAT inh)
Cc1c(C(=O)Nc2ccc(-c3nnc4n3CCCCC4)cc2)oc2c1ccc1ccccc12	dFosB act-1 32.2 | dFosB act-2 inactive
O=C(NCCc1ccc(Cl)cc1)c1cc2ccccn2n1	none (no result: miR122 inh)
CCOc1cccc(-c2c(C(=O)N/N=C/c3ccc(Br)cc3)nnn2-c2nonc2N)c1	dFosB act-1 28.9 | dFosB act-2 inactive
CCOc1ccc(NC(=O)c2cn(-c3ccc(OCC)cc3)c(=O)c3cc(OC)c(OC)cc23)cc1	dFosB act-1 20 (no result: miR122 inh, Cneo AK release, INS-1E GSIS act) | dFosB act-2 inactive
CCCN1C[C@@H](C)[C@H](OC)CN(C)C(=O)c2cc(NC(=O)C3CC3)ccc2OC[C@@H]1C	none (no result: miR122 inh, dFosB act-1, Rtt109 HAT inh, Env fusion inh)
Cc1sc2ncnc(SCC(=O)c3ccc(O)cc3O)c2c1C	dFosB act-1 40.3 (no result: miR122 inh, Cneo AK release) | dFosB act-2 inactive
O=C(N/N=C/c1cccc2ccccc12)c1ccccc1Cl	none
C=CC[C@@]1(C(=O)NCC(O)CO)N=C(c2ccc(OCCCO)cc2)O[C@@H]1c1ccccc1 (some centres not stated)	none (no result: miR122 inh, dFosB act-1, Rtt109 HAT inh, INS-1E GSIS act)
Cc1ccc(S(=O)(=O)N(C)c2ccc(OC(=O)CN3C(=O)NC4(CCCC4)C3=O)cc2)cc1C	dFosB act-1 24.7 | dFosB act-2 inactive
COc1cc(OC)c(NC(=O)c2sc3ncn(CC(=O)N4CCN(c5ccccn5)CC4)c(=O)c3c2C)cc1Cl	dFosB act-1 23.6 | dFosB act-2 inactive
Cc1ccc(C(=O)NCCc2nnc3ccc(NCc4ccc5c(c4)OCO5)nn23)cc1	dFosB act-1 51 (no result: miR122 inh) | dFosB act-2 inactive
CCOc1ccc2nc(NC3=NC(C)(C)C=C(C)N3)nc(C)c2c1	dFosB act-1 23 (no result: INS-1E GSIS act) | dFosB act-2 inactive
COc1cccc(-c2c(C(=O)N/N=C/c3ccsc3)nnn2-c2nonc2N)c1	dFosB act-1 20.4 (no result: miR122 inh) | dFosB act-2 inactive
O=C(Nc1ccc2c(c1)OCO2)Nc1ccc(Cl)cc1Cl	dFosB act-1 28.9 (no result: INS-1E GSIS act) | dFosB act-2 inactive
CN1C(=O)c2cc(NC(=O)C3CC3)ccc2OC[C@@H]2O[C@H](CC(=O)NCc3cccc(F)c3)CC[C@@H]21	none (no result: dFosB act-1, Rtt109 HAT inh)
C=CCN1Cc2ccccc2[C@H]2OC(c3ccc(OCCCO)cc3)=N[C@@]2(CCS(=O)(=O)c2ccccc2)C1=O	none (no result: miR122 inh, dFosB act-1, Rtt109 HAT inh, INS-1E GSIS act)
O=C1COc2ccc(C(=O)CSc3nc4ccccc4c(=O)n3-c3ccc(Cl)c(Cl)c3)cc2N1	dFosB act-1 56 (no result: miR122 inh, Cneo AK release) | dFosB act-2 inactive
